Article PMC4876928 (Clinical cancer research : an official journal of the …, 2016)

Experiments:
Format in all cases: in vivo, human
advanced solid tumors = assay: Tumor response by RECIST v1.0 / modified RECIST
[1] = test system: tumor glucose uptake (FDG-PET); assay: FDG-PET tumor uptake
In short: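 Patients with advanced solid tumours received oral test compound once daily. FDG-PET/CT scans were taken at baseline and 1-4 h after dosing on days 22 and 55. Scans were centrally assessed by EORTC criteria, with SUVmax change as the measure. PIK3CA hotspot mutations in archival FFPE tumour DNA were typed by DxS allele-specific PCR, qRT-PCR or Sanger sequencing.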

[2] = Phase I safety and tolerability: DLTs, MTD, adverse events

Cc1c(CN2CCN(C(=O)[C@H](C)O)CC2)sc2c(N3CCOCC3)nc(-c3cnc(N)nc3)nc12 [apitolisib]
Median time on study (advanced solid tumors; 40 mg 28/28): 2.9 months
stable disease with tumor regression (advanced solid tumors; 40 mg 28/28): 20 patients
time on study, range (advanced solid tumors; 40 mg 28/28): 1-21.2 months
PRs (advanced solid tumors; 40 mg 28/28, 49 RECIST evaluable patients): Five
PD as best radiological response (advanced solid tumors; 14 evaluable patients with PIK3CA mutations, 40 mg 28/28): 3
PRs as best radiological response (advanced solid tumors; 14 evaluable patients with PIK3CA mutations, 40 mg 28/28, 1 confirmed): 3
PR rate in MPM patients (advanced solid tumors; MPM): 12%
Median time on study (advanced solid tumors; MPM, 30 mg 28/28): 4 months
time on study, range (advanced solid tumors; MPM, 30 mg 28/28): 0.5-38.9 months
patients on study for more than 6 months (advanced solid tumors; MPM, 30 mg 28/28 (8 patients)): 30%
partial response rate (advanced solid tumors; RP2D 40 mg QD): 10.2%
dose from which anti-tumor activity was apparent (advanced solid tumors; in vivo): 8 mg
response rate with enrichment for PIK3CA mutations (advanced solid tumors; in vivo): 18.8%
single agent response rate (advanced solid tumors; in vivo): 10-19%
time on apitolisib (advanced solid tumors; one patient, metastatic clear cell ovarian cancer, 40 mg 28/28): 282 days
maximal tumor shrinkage, change from baseline (advanced solid tumors; one patient, metastatic clear cell ovarian cancer, E545K PIK3CA, 40 mg 28/28): −48.3%
patients continuing on study for over 12 months (advanced solid tumors; stage 1 (3 patients)): 5%
partial responses (PR) (advanced solid tumors; stage 1, among 56 patients): 4
confirmed responses (advanced solid tumors; stage 1, 32 mg QD 21/28 and 50 mg QD 21/28): 2
patients with PIK3CA mutations with more than 25% mean decrease in SUVmax ([1]; 40 mg QD): 9/12
patients with decrease in FDG-PET uptake of >25% ([1]; 40 mg QD (21/32)): 66%
PIK3CA mutation patients with FDG-PET response ([1]; all dose cohorts (10 out of 14)): 71%
Decreased appetite, treatment related AE, n (%) ([2]; 30mg 28/28d (n=27), G3): 0
Diarrhea, treatment related AE, n (%) ([2]; 30mg 28/28d (n=27), G3): 2 (7%)
Dry skin, treatment related AE, n (%) ([2]; 30mg 28/28d (n=27), G3): 0
Fatigue, treatment related AE, n (%) ([2]; 30mg 28/28d (n=27), G3): 4 (15%)
Hyperglycemia, treatment related AE, n (%) ([2]; 30mg 28/28d (n=27), G3): 1 (4%)
Liver dysfunction (abnormal LFTs), treatment related AE, n (%) ([2]; 30mg 28/28d (n=27), G3): 1 (4%)
Mucosal inflammation, treatment related AE, n (%) ([2]; 30mg 28/28d (n=27), G3): 0
Nausea, treatment related AE, n (%) ([2]; 30mg 28/28d (n=27), G3): 1 (4%)
Patients with any AE related to apitolisib, n (%) ([2]; 30mg 28/28d (n=27), G3): 14 (52%)
Pneumonitis, treatment related AE, n (%) ([2]; 30mg 28/28d (n=27), G3): 1 (4%)
Pruritus, treatment related AE, n (%) ([2]; 30mg 28/28d (n=27), G3): 0
Rash (maculopapular, pruritic, macular, erythematous, generalized), treatment related AE, n (%) ([2]; 30mg 28/28d (n=27), G3): 5 (19%)
Vomiting, treatment related AE, n (%) ([2]; 30mg 28/28d (n=27), G3): 0
Decreased appetite, treatment related AE, n (%) ([2]; 30mg 28/28d (n=27), ≤G2): 13 (48%)
Diarrhea, treatment related AE, n (%) ([2]; 30mg 28/28d (n=27), ≤G2): 16 (59%)
Dry skin, treatment related AE, n (%) ([2]; 30mg 28/28d (n=27), ≤G2): 7 (26%)
Fatigue, treatment related AE, n (%) ([2]; 30mg 28/28d (n=27), ≤G2): 15 (56%)
Hyperglycemia, treatment related AE, n (%) ([2]; 30mg 28/28d (n=27), ≤G2): 0
Liver dysfunction (abnormal LFTs), treatment related AE, n (%) ([2]; 30mg 28/28d (n=27), ≤G2): 1 (4%)
Mucosal inflammation, treatment related AE, n (%) ([2]; 30mg 28/28d (n=27), ≤G2): 3 (11%)
Nausea, treatment related AE, n (%) ([2]; 30mg 28/28d (n=27), ≤G2): 11 (41%)
Patients with any AE related to apitolisib, n (%) ([2]; 30mg 28/28d (n=27), ≤G2): 12 (44%)
Pneumonitis, treatment related AE, n (%) ([2]; 30mg 28/28d (n=27), ≤G2): 3 (11%)
Pruritus, treatment related AE, n (%) ([2]; 30mg 28/28d (n=27), ≤G2): 2 (7%)
Rash (maculopapular, pruritic, macular, erythematous, generalized), treatment related AE, n (%) ([2]; 30mg 28/28d (n=27), ≤G2): 12 (44%)
Vomiting, treatment related AE, n (%) ([2]; 30mg 28/28d (n=27), ≤G2): 5 (19%)
Decreased appetite, treatment related AE, n (%) ([2]; 30mg 28/28d (n=27), ≥G4): 0
Diarrhea, treatment related AE, n (%) ([2]; 30mg 28/28d (n=27), ≥G4): 0
Dry skin, treatment related AE, n (%) ([2]; 30mg 28/28d (n=27), ≥G4): 0
Fatigue, treatment related AE, n (%) ([2]; 30mg 28/28d (n=27), ≥G4): 0
Hyperglycemia, treatment related AE, n (%) ([2]; 30mg 28/28d (n=27), ≥G4): 1 (4%)
Liver dysfunction (abnormal LFTs), treatment related AE, n (%) ([2]; 30mg 28/28d (n=27), ≥G4): 0
Mucosal inflammation, treatment related AE, n (%) ([2]; 30mg 28/28d (n=27), ≥G4): 0
Nausea, treatment related AE, n (%) ([2]; 30mg 28/28d (n=27), ≥G4): 0
Patients with any AE related to apitolisib, n (%) ([2]; 30mg 28/28d (n=27), ≥G4): 1 (4%)
Pneumonitis, treatment related AE, n (%) ([2]; 30mg 28/28d (n=27), ≥G4): 0
Pruritus, treatment related AE, n (%) ([2]; 30mg 28/28d (n=27), ≥G4): 0
Rash (maculopapular, pruritic, macular, erythematous, generalized), treatment related AE, n (%) ([2]; 30mg 28/28d (n=27), ≥G4): 0
Vomiting, treatment related AE, n (%) ([2]; 30mg 28/28d (n=27), ≥G4): 0
DLTs, Description ([2]; 40 mg 21/28 d, stage 1): G4 fasting hyperglycemia
Decreased appetite, treatment related AE, n (%) ([2]; 40mg 28/28d (n=51), G3): 0
Diarrhea, treatment related AE, n (%) ([2]; 40mg 28/28d (n=51), G3): 5 (10%)
Dry skin, treatment related AE, n (%) ([2]; 40mg 28/28d (n=51), G3): 1 (2%)
Fatigue, treatment related AE, n (%) ([2]; 40mg 28/28d (n=51), G3): 2 (4%)
Hyperglycemia, treatment related AE, n (%) ([2]; 40mg 28/28d (n=51), G3): 9 (18%)
Liver dysfunction (abnormal LFTs), treatment related AE, n (%) ([2]; 40mg 28/28d (n=51), G3): 6 (12%)
Mucosal inflammation, treatment related AE, n (%) ([2]; 40mg 28/28d (n=51), G3): 3 (6%)
Nausea, treatment related AE, n (%) ([2]; 40mg 28/28d (n=51), G3): 1 (2%)
Patients with any AE related to apitolisib, n (%) ([2]; 40mg 28/28d (n=51), G3): 26 (51%)
Pneumonitis, treatment related AE, n (%) ([2]; 40mg 28/28d (n=51), G3): 2 (4%)
Pruritus, treatment related AE, n (%) ([2]; 40mg 28/28d (n=51), G3): 1 (2%)
Rash (maculopapular, pruritic, macular, erythematous, generalized), treatment related AE, n (%) ([2]; 40mg 28/28d (n=51), G3): 7 (14%)
Vomiting, treatment related AE, n (%) ([2]; 40mg 28/28d (n=51), G3): 1 (2%)
Decreased appetite, treatment related AE, n (%) ([2]; 40mg 28/28d (n=51), ≤G2): 11 (22%)
Diarrhea, treatment related AE, n (%) ([2]; 40mg 28/28d (n=51), ≤G2): 23 (45%)
Dry skin, treatment related AE, n (%) ([2]; 40mg 28/28d (n=51), ≤G2): 7 (14%)
Fatigue, treatment related AE, n (%) ([2]; 40mg 28/28d (n=51), ≤G2): 34 (67%)
Hyperglycemia, treatment related AE, n (%) ([2]; 40mg 28/28d (n=51), ≤G2): 5 (10%)
Liver dysfunction (abnormal LFTs), treatment related AE, n (%) ([2]; 40mg 28/28d (n=51), ≤G2): 2 (4%)
Mucosal inflammation, treatment related AE, n (%) ([2]; 40mg 28/28d (n=51), ≤G2): 15 (29%)
